In BindingDB's records for doi:10.1021/jm960325j (Universit&#224, 1996):

Each molecule was assayed against Translocator protein (Rattus norvegicus, UniProt P16257) (assay: Binding affinity against peripheral benzodiazepine receptor( PBR).).
Procedure, shortened: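 Rat cerebral cortex membranes washed repeatedly at 50000g in 50 mM phosphate pH 7.4, 2.3 mg tissue per sample. Filtration, scintillation counting. IC50 by log-probit analysis over six concentrations in duplicate, means of three experiments. Maximal concentration 1000 nM.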

Sequence of Translocator protein (P16257 whole entry, looked up): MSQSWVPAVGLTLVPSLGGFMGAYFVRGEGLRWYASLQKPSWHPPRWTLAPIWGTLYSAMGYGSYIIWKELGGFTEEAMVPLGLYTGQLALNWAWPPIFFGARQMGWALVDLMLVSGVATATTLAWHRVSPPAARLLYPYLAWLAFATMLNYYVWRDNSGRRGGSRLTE

IC50, > 1000 nM:
CCCCCCN(CCCCCC)C(=O)Cc1c2[nH]c3ccccc3cc-2c(=O)n1-c1ccc(Cl)cc1 [2-[2-(4-Chloro-phenyl)-1-oxo-2,3-dihydro-1H-pyrrolo[3,4-b]quinolin-3-yl]-N,N-dihexyl-acetamide]
CCCN(CCC)C(=O)Cc1c2[nH]c3ccccc3cc-2c(=O)n1-c1ccc(Cl)cc1 [2-[2-(4-Chloro-phenyl)-1-oxo-2,3-dihydro-1H-pyrrolo[3,4-b]quinolin-3-yl]-N,N-dipropyl-acetamide]
CCCN(CCC)C(=O)Cc1c2[nH]cccc-2c(=O)n1-c1ccc(Cl)cc1 [2-[6-(4-Chloro-phenyl)-5-oxo-6,7-dihydro-5H-pyrrolo[3,4-b]pyridin-7-yl]-N,N-dipropyl-acetamide]
O=c1c2ccc[nH]c-2cn1-c1ccc(Cl)cc1 [6-(4-Chloro-phenyl)-6,7-dihydro-pyrrolo[3,4-b]pyridin-5-one]
